ADAM17 inh – inhibits human ADAM17. P78536. recombinant ADAM17, EDANS/DABCYL FRET peptide cleavage. inhibition, % at 6.95 µM. 370,000 compounds, 0.83% hits. AID 720648;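 active = inhibition above the mean of compounds lying between control limits plus 3 SD, set per campaign, cut at about 8.5% in these data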;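 also: 0% = DMSO-only wells as the low control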
Arr AP2 block – inhibitors of human beta-arrestin and AP2 interaction; 340,000 compounds, 0.31% hits; FITC-arrestin peptide / GST-AP2 beads, flow cytometry; AP2 beta2 appendage carries R879A mutation; inhibition, % at 10 µM; AID 504490;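 active = inhibition above a set limit, near 3 SD of compounds lacking own fluorescence, cut at about 54% in these data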;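 also: plate controls were DMSO wells for no effect and 5 µM unlabelled arrestin peptide for full effect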
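System: GST-tagged AP2 beta2-adaptin appendage (R879A) on 4 µm glutathione beads / Reagent: FITC-arrestin peptide, 50 nM / Detection: HyperCyt-sampled flow cytometry, FL1 channel, ex 488/em 535 nm / Timing: 12 min plus 1 h, RT / Buffer or medium: PBS plus Tween 20 (0.05%) and BSA (0.1%)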
FAS-TE inh – FAS thioesterase (human) inhibition. P49327. recombinant FAS-TE, OMFH fluorogenic substrate, fluorescence endpoint. inhibition, % at 15 µM. 360,000 compounds, 0.67% hits;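 active = compounds whose normalised, plate-corrected inhibition of enzyme fluorescence in the single-dose primary screen is 50% or more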;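 also: 0% = DMSO with enzyme and 100% = substrate without enzyme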
ADAM10 inh – ADAM10 inhibition, QFRET primary screen. O14672. 370,000 compounds, 0.62% hits. inhibition, % at 7 µM. recombinant ADAM10, EDANS/DABCYL FRET peptide cleavage, 3 h;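 active = inhibition above a per-campaign cutoff equal to the mean of compounds falling between control-based bounds plus 3 SD, cut at about 20% in these data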;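 also: 0% = DMSO wells while the 100% control is not disclosed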
NRP1-CendR mod – alters CendR peptide binding to human NRP-1; O14786; FAM-RPARPAR peptide binding to NRP-1, fluorescence polarization; inhibition, % at 25 µM; 360,000 compounds, 0.85% hits;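 active = inhibition or corrected inhibition above about 18%, plus a signal ratio from 0.5 to 1.5, limit read from the data, passing the limit was not always enough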
Target sequence (O14786 whole entry, looked up): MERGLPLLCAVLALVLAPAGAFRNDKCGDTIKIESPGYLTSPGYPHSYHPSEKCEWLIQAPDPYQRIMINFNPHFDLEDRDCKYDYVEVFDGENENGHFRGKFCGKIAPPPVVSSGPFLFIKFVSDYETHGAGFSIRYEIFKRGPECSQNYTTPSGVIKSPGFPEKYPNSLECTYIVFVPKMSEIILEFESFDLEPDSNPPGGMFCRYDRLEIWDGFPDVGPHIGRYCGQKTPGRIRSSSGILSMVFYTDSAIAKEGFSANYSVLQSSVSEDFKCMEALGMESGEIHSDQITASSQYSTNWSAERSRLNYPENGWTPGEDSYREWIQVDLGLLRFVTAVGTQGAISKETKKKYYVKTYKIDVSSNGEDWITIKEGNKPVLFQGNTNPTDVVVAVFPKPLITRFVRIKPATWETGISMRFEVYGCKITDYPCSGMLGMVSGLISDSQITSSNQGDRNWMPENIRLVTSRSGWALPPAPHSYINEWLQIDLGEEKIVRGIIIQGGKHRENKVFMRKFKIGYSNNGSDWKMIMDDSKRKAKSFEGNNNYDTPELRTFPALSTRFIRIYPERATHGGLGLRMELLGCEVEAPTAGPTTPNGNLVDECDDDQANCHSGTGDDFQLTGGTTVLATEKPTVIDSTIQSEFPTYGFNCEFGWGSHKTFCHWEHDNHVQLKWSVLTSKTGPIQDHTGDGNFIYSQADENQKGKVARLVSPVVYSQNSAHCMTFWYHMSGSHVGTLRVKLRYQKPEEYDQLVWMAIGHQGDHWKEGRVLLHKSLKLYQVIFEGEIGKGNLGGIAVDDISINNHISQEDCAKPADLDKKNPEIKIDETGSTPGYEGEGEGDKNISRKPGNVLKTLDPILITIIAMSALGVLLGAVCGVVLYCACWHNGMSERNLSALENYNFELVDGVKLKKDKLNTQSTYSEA
CaV13 FRET inh – Primary screen for inhibitors of IQ motif and Ca2+-dependent inactivation inhibitor domain binding in CACNA1D, Förster resonance energy transfer in living cells, …. HEK cells, CFP/YFP FRET ICDI-IQ, plate reader, 10 min; percent FRET-ratio fall versus neutral wells. inhibition, % at 12.3 µM. 340,000 compounds, 0.098% hits. AID 743397;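 active = mean replicate inhibition of at least 30% and at least 1% of replicates passing that level; inconclusive = only one of the two criteria is met; inactive = neither criterion is met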;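 also: 0% = median of the neutral control wells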
Active calls of the source: *; i = inactive; u = inconclusive; x = not tested or not shown; + = active, no number. Most compounds without a hit are left out; they make up all but 2.9% or so of the library.

SMILES | ADAM17 inh | Arr AP2 block | FAS-TE inh | ADAM10 inh | NRP1-CendR mod | CaV13 FRET inh
CCc1[nH]nc2c1C(C(C)C)C(C#N)=C(N)O2 (stereo not given) | -7.5 | 2.6 | -0.9 | -9.1 | 20.6* | -4.3
COc1ccc(-c2oc3ccc(-c4ccc5c(c4)OCO5)cc3c2-c2ccc(OC)nc2)cc1 | -2.5 | 24.0 | 35.5 | -9.5 | 26.6* | -10.1
CCOc1ccccc1CN(Cc1ccco1)S(=O)(=O)c1ccc(-n2cnnn2)c(OC)c1 | 12.0* | -4.3 | 30.4 | 18.0 | 1.9 | -7.8
COc1cc(OC)cc(C(=O)N(Cc2ccco2)c2c(N)n(Cc3ccccc3)c(=O)[nH]c2=O)c1 | -1.2 | -1.2 | -5.8 | -19.7 | -9.8 | -13.2
Nc1c(C(=O)NCc2ccccc2)c2nc3ccccc3nc2n1CCCN1CCOCC1 | -298.2 | 20.5 | 23.6 | i | -7.4 | 76.2*
CSC(=S)NN=C(C)c1cccc(C)n1 | -3.8 | -3.7 | 2.5 | -6.6 | 26.7* | -6.3
COc1ccc(S(=O)(=O)N2CCCN(CC(=O)Nc3ccc(NC(C)=O)cc3)CC2)cc1 | 5.2 | 19.5 | -2.4 | 11.8 | 38.8* | -7.2
COc1cc(O)c(C(CCN2CCCC2)c2ccc3c(c2)OCO3)c(OC)c1 (stereo not given) | -2.7 | 1.2 | -10.8 | -1.8 | 18.7 | -10.0
CC(CCc1ccccc1)NC(=O)CNC(=O)c1cccs1 (stereo not given) | -2.2 | -1.8 | -7.0 | -7.3 | 28.5* | -5.6
COc1ccc(CNC(=O)CN2C(=O)CSc3ccc(S(=O)(=O)N4CCOCC4)cc32)cc1 | 0.4 | -1.4 | -1.1 | 9.8 | 33.2* | -7.8
CC(=O)c1ccc(OCc2cc(C(=O)NC3CCCCC3)no2)cc1 | -1.5 | -0.6 | -11.4 | -4.0 | 9.2 | 0.2
O=S1(=O)CCOCCN1Cc1ccccc1 | 0.9 | -0.5 | -12.6 | -1.1 | 15.0 | -8.8
CNc1cncc(-c2ccccc2NC(C)=O)n1 | -108.9 | x | -6.0 | -455.1 | 32.3* | -7.2
COc1ccc(-c2cc(C(F)F)n3ncc(C(=O)N4CCN(C)CC4)c3n2)cc1 | -151.0 | -1.0 | 0.0 | -461.7 | 5.8 | -4.8
CC(C)COc1cccc(C(=O)Nc2ccc(CN3CCOCC3)cc2)c1 | -0.6 | 22.7 | -2.4 | -5.2 | -0.5 | -4.8
CC(C)CN1C(=O)CSCC1(C)C(=O)NCc1ccccc1 (stereo not given) | -2.5 | x | x | -1.6 | 7.7 | -8.9
O=Cc1ccc(/C=C2\c3ccccc3C(=O)N2c2ccccc2)o1 | -13.8 | x | x | -78.1 | x | -6.4
O=C(CCn1cncn1)N1CCCC(N2CCN(c3ccc(F)cc3)CC2)C1 (stereo not given) | 2.1 | -5.3 | -3.7 | 7.3 | 24.7* | -2.1
Cc1ccc(N2C(=O)NC(NS(=O)(=O)c3ccccc3)(C(F)(F)F)C2=O)cc1 (stereo not given) | -1.0 | 23.1 | -6.6 | 5.6 | 25.6* | -2.5
CC(C)Oc1ccc(-c2csc(N3CCC(C(N)=O)CC3)n2)cc1 | -4.0 | x | x | -1.3 | x | x
COC(=O)[C@]12C[C@H](CC(=O)N3CCSCC3)C(=O)N(Cc3cccc4ccccc34)C1=C[C@H](C(C)(C)C)O[C@@H]2C | -1.1 | x | x | 8.3 | x | x
Cc1ccc(Sc2ncccc2COC(=O)Nc2c(C)cccc2C)cc1 | 7.0 | 5.7 | 22.4 | 16.4 | -0.2 | x
CNc1nc2cc([N+](=O)[O-])c([N+](=O)[O-])cc2nc1NC | 0.5 | -3.0 | -1.6 | 3.7 | -1.3 | -1.7
Cc1cccc(N(C)c2ncnc3onc(-c4ccc(F)cc4)c23)c1C | -2.5 | 7.2 | 10.8 | 1.7 | 21.5* | -5.2
CCCCN1C=C(C(=O)OC)C(c2ccccc2Cl)C(C(=O)OC)=C1 | -143.6 | 0.4 | 14.5 | -450.5 | -8.4 | +
SMILES | ADAM17 inh | Arr AP2 block | FAS-TE inh | ADAM10 inh | NRP1-CendR mod | CaV13 FRET inh
COc1cccc(C=Cc2nccc3ccccc23)c1OC | -5.5 | x | 4.2 | -30.8 | 25.4* | -6.5
O=C(/C=C/c1ccccc1)C1=C(O)C(=O)N(CCO)C1c1ccc2c(c1)OCO2 (stereo not given) | -1.8 | 16.4 | -3.7 | -7.5 | -2.1 | 34.1*
Cc1cc(Br)c2nc(-c3ccc(Cl)cc3)c(Cc3cccc(Cl)c3)n2c1 | -4.5 | x | x | -30.1 | x | -7.7
COc1ccc(Cl)cc1NC(=O)c1cccc(-n2cnnn2)c1 | -4.2 | -12.1 | 39.6 | -7.7 | 22.4* | -7.6
CN(CCN1CCOCC1)C(=O)C1CCC(=O)N(Cc2ccc(Cl)cc2)C1 (stereo not given) | 2.2 | x | -7.9 | -3.9 | 0.1 | -8.7
Nc1nc(NCc2ccco2)nc(Nc2ccccc2)c1[N+](=O)[O-] | 1.3 | 10.4 | -0.5 | 11.5 | -2.3 | -3.6
CC(C)C[C@@]12C(=O)N(c3cccc(Cl)c3)C(=O)N1[C@H](c1ccc(Br)cc1)[C@@H]1C(=O)N(C(C)(C)C)C(=O)[C@@H]12 | 2.1 | 3.6 | 49.8 | 1.9 | 11.7 | -10.4
CCOC(=O)[C@]12CCCC=C1N(Cc1ccco1)C(=O)[C@H](CC(=O)N1CCOCC1)C2 | -4.0 | x | -6.8 | -13.2 | -7.0 | -2.8
Brc1ccc(Sc2cnc3ccccc3n2)cc1 | -1.7 | -4.4 | 18.4 | -5.6 | 22.6* | -4.9
COc1ccc(S(=O)(=O)NC(C)C(=O)Nc2ccc3c(c2)OCO3)cc1OC (stereo not given) | -4.1 | -3.3 | -6.2 | -5.1 | 16.9* | -7.2
Cc1ccc(NCCc2ccc(C)nc2)cc1 | -2.8 | -12.1 | -4.1 | -5.8 | 19.9* | x
CCN(CCC(=O)Nc1cc(OC)ccc1OC)Cc1ccccc1 | -3.2 | x | x | -6.1 | x | -4.3
CC1(C)O[C@@H]2[C@H](O1)[C@@H](CO)O[C@H]2n1cnc2c(=O)[nH]cnc21 | 1.3 | 7.6 | -10.2 | 10.6 | 25.7* | -5.6
O=C(NCC(=O)N1CCN(c2ccccc2)CC1)c1ccco1 | -3.6 | -5.5 | -3.2 | 2.5 | 26.7* | -5.4
CS(=O)(=O)Nc1ccccc1C(=O)NCCSc1ccc(Cl)cc1 | -52.3 | 5.2 | 8.6 | -106.5 | 8.5 | -4.4
COC(=O)CCC1NC(=O)C(Cc2c[nH]c3ccccc23)NC(=O)C2CC(=O)OC(C)C(NC(=O)C(C)NC(=O)C3CCCN3C(=O)C3CCCN3C(=O)C(C)NC(C)=O)C(=O)NC(CC(C)C)C(=O)NC(CCCCNC(=O)CCC(C(=O)NC(Cc3ccc(O)cc3)C(=O)O)NC1=O)C(=O)NC(Cc1c[nH]c3ccccc13)C(=O)N1CCCC1C(=O)NC(CO)C(=O)N2 (stereo not given) | -0.7 | x | x | -8.9 | x | x
O=c1[nH]c(Nc2ccccc2Cl)cc2ccccc12 | -23.1 | -1.5 | 40.1 | -90.1 | -10.5 | +
Cc1n[nH]c(=O)nc1NCc1ccco1 | -0.2 | 28.6 | -7.4 | -3.0 | 25.4* | x
CCCCCCCCNCCS(=O)(=O)NCc1ccc(OC)cc1 | -3.1 | -14.5 | -0.3 | -6.0 | 8.8 | -8.3
CC(Oc1cccc(Cl)c1)C(=O)NCc1ccc(S(N)(=O)=O)cc1 (stereo not given) | -1.8 | 1.0 | -6.6 | -3.1 | 30.4* | -0.9
O=C(Nc1ccccc1Cl)c1cccs1 | -0.7 | -6.6 | 4.1 | -4.0 | 25.5* | -2.6
COc1ccc2nc(NC(=O)c3cc(S(=O)(=O)N4CCOCC4)ccc3C)sc2c1 | -8.0 | 16.1 | 14.2 | -18.3 | 25.6* | -5.4
CCCCC[C@H](C)N1C[C@H](COCc2ccccc2)Oc2cc(N3CCC[C@@H]3CO)ccc2S1(=O)=O | 6.0 | x | 16.6 | 8.9 | -1.6 | -8.6
Cc1cc(=O)oc2cc(OC(C)C(=O)NC3CCN(Cc4ccccc4)CC3)ccc12 (stereo not given) | -22.6 | -20.1 | -0.2 | -70.7 | -1.5 | -2.5

Assay outcomes as filed in PubChem BioAssay.
